Results from ChEMBL document CHEMBL1955853, “Discovery of 3,4-dihydropyrimidin-2(1H)-ones with inhibitory activity against HIV-1 replication” (Bioorg Med Chem Lett, 2012).
pEC50: −log10 of the molar value.

Legend:
[1] = system: Human immunodeficiency virus 1; experiment: Antiviral activity against HIV1 LAI infected in human CEMx174 cells coexpressing GFP preincubated for 1 hr measured after 5 days by fluorimetry; format: functional, organism-based; settings: Human immunodeficiency virus 1, LAI
In short: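 CEM reporter cells carrying an EGFP cassette driven by the HIV promoter were seeded at 4000 cells/well. They were infected with HIV-1 LAI at MOI 3 and incubated 5 days at 37 °C, 5% CO2. EGFP fluorescence intensity was read on a plate reader. Values are the geometric mean of two determinations, with each value within 25% of the mean.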

[2] = Cytotoxicity against human CEMx174 cells; format: cell-based
In short: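 CC50 is the compound concentration that reduces viability of uninfected cells by 50%. Values are the geometric mean of two determinations, with each value within 25% of the mean.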

Row | SMILES | pEC50 [1] | CC50 [2] [µM]
1 | CC1=C(C(=O)OCC2CCCCC2)C(c2ccc(O)cc2)NC(=O)N1 (stereo not given) | 6.37 | > 10
2 | COc1cccc(C2NC(=O)NC(C)=C2C(=O)OCC2CCCCC2)c1 (stereo not given) | 5.90 | > 10
3 | O=C1NC(c2ccccc2)=C(C(=O)OCC2CCCCC2)C(c2cccc(O)c2)N1 (stereo not given) | < 5.00 | > 10
4 | CC1=C(C(=O)O)C(c2cccc(O)c2)NC(=O)N1 (stereo not given) | < 5.00 | > 10
5 | CC1=C(C(=O)OCc2ccccc2)C(c2cccc(O)c2)NC(=O)N1 (stereo not given) | < 5.00 | > 10
6 | CC1=C(C(=O)OC2CCCCC2)C(c2cccc(O)c2)NC(=O)N1 (stereo not given) | < 5.00 | > 10
7 | CC1=C(C(=O)NCC2CCCCC2)C(c2cccc(O)c2)NC(=O)N1 (stereo not given) | < 5.00 | 
8 | CC1=C(C(=O)OCC2CCCCC2)C(c2cccc(O)c2)NC(=O)N1C (stereo not given) | < 5.00 | > 10
9 | CC1=C(C(=O)OCC2CCCCC2)C(c2cccc(O)c2)N(C)C(=O)N1 (stereo not given) | < 5.00 | > 10
10 | Cc1nc(=O)[nH]c(-c2cccc(O)c2)c1C(=O)OCC1CCCCC1 | < 5.00 | > 10
11 | CC1=C(C(=O)OCC2CCCCC2)C(c2cccc(O)c2)NC(=S)N1 (stereo not given) | < 5.00 | > 10
12 | CCCC1=C(C(=O)OCC2CCCCC2)C(c2cccc(O)c2)NC(=O)N1 (stereo not given) | 6.54 | > 10
13 | CC(C)C1=C(C(=O)OCC2CCCCC2)C(c2cccc(O)c2)NC(=O)N1 (stereo not given) | < 5.00 | 
14 | O=C1NC(C2CC2)=C(C(=O)OCC2CCCCC2)C(c2cccc(O)c2)N1 (stereo not given) | < 5.00 | > 10
15 | O=C1NC(CCl)=C(C(=O)OCC2CCCCC2)C(c2cccc(O)c2)N1 (stereo not given) | 6.44 | > 3
16 | C#CC1=C(C(=O)OCC2CCCCC2)C(c2cccc(O)c2)NC(=O)N1 (stereo not given) | 5.66 | > 1
17 | CCC1=C(C(=O)OCC2CCCCC2)C(c2cccc(O)c2)NC(=S)N1 (stereo not given) | < 5.00 | > 10
18 | CC1=C(C(=O)OCC2CCCCC2)C(c2ccccc2O)NC(=O)N1 (stereo not given) | < 5.00 | > 10
19 | CCC1=C(C(=O)OCC2CCCCC2)C(c2ccc(O)cc2)NC(=O)N1 (stereo not given) | 7.51 | > 10
20 | CCC1=C(C(=O)OCC2CCCCC2)C(c2cccc([N+](=O)[O-])c2)NC(=O)N1 (stereo not given) | 6.47 | > 10

Row | SMILES | pEC50 [1] | CC50 [2] [µM]
21 | CCC1=C(C(=O)OCC2CCCCC2)C(c2cccc(N)c2)NC(=O)N1 (stereo not given) | 6.80 | > 10
22 | CCC1=C(C(=O)OCC2CCCCC2)C(c2ccc([N+](=O)[O-])cc2)NC(=O)N1 (stereo not given) | 6.85 | > 10
23 | CCC1=C(C(=O)OCC2CCCCC2)C(c2ccc(N)cc2)NC(=O)N1 (stereo not given) | 6.82 | > 10
24 | CCC1=C(C(=O)OCC2CCCCC2)C(c2ccc(NC)cc2)NC(=O)N1 (stereo not given) | 6.97 | > 10
25 | CCC1=C(C(=O)OCC2CCCCC2)C(c2ccc(NC(C)=O)cc2)NC(=O)N1 (stereo not given) | 7.20 | > 10
26 | CCC1=C(C(=O)OCC2CCCCC2)C(c2ccc(N(C)C)cc2)NC(=O)N1 (stereo not given) | 6.75 | > 10
27 | CCC1=C(C(=O)OCC2CCCCC2)C(c2ccc(C#N)cc2)NC(=O)N1 (stereo not given) | 7.21 | > 10
28 | CCC1=C(C(=O)OCC2CCCCC2)C(c2ccc(C(=O)OC)cc2)NC(=O)N1 (stereo not given) | 6.91 | > 10
29 | CCC1=C(C(=O)OCC2CCCCC2)C(c2ccc(C(=O)O)cc2)NC(=O)N1 (stereo not given) | < 5.00 | > 10
30 | CCC1=C(C(=O)OCC2CCCCC2)C(c2ccc(Cl)cc2)NC(=O)N1 (stereo not given) | 7.06 | > 10
31 | CCC1=C(C(=O)OCC2CCCCC2)C(c2ccc(F)cc2)NC(=O)N1 (stereo not given) | 7.62 | > 10
32 | CC1=C(C(=O)OCC2CCCCC2)[C@H](c2cccc(O)c2)NC(=O)N1 | 6.63 | > 10
33 | CC1=C(C(=O)OCC2CCCCC2)[C@@H](c2cccc(O)c2)NC(=O)N1 | < 5.00 | > 10
34 | CCC1=C(C(=O)OCC2CCCCC2)[C@H](c2cccc(O)c2)NC(=O)N1 | 7.42 | > 10
35 | CCC1=C(C(=O)OCC2CCCCC2)[C@@H](c2cccc(O)c2)NC(=O)N1 | < 5.00 | > 10
36 | CCOC(=O)C1=C(C)NC(=O)NC1c1cccc(O)c1 (stereo not given) | < 5.00 | 
37 | CC1=C(C(=O)OCC2CCCCC2)C(c2cccc(O)c2)NC(=O)N1 (racemic) | 6.28 | > 10
38 | CCC1=C(C(=O)OCC2CCCCC2)C(c2cccc(O)c2)NC(=O)N1 (racemic) | 7.06 | > 10
39 | Cc1ccnc2c1NC(=O)c1cccnc1N2C1CC1 [NEVIRAPINE] | 6.82 | > 10
